Source: ChEMBL document CHEMBL3525942, “Disposition and metabolism of [14C]SB-649868, an orexin 1 and 2 receptor antagonist, in humans” (Drug Metab Dispos, 2011)

Experiments:
Plasma [1] = experiment: Drug level in human plasma assessed as radioactivity treated with [14C]SB-649868 at 30 mg, po single dose after 3 hrs by HPLC-MSn analysis; assay type: ADME, organism-based; parameters: dosed compound name [14C]SB-649868; conditions: in vivo
Summary of the method: (§1)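 Plasma taken 3, 12, 24 and 48 h after one oral 30 mg [14C] dose, extracted, and run on radio-HPLC: C8 column, 45 mM ammonium acetate pH 3.8 and acetonitrile gradient, 1 ml/min. Fractions collected into scintillant plates and counted 5 min. Extraction recovery measured; data corrected when recovery was <85%. Values are % of plasma radioactivity, BQL 1%; n=7 at 3 and 12 h.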

Plasma [2] = experiment: Drug level in human plasma assessed as radioactivity treated with [14C]SB-649868 at 30 mg, po single dose after 12 hrs by HPLC-MSn analysis; assay type: ADME, organism-based; parameters: dosed compound name [14C]SB-649868; conditions: in vivo; summary of the method: as §1
Plasma [3] = experiment: Drug level in human plasma assessed as radioactivity treated with [14C]SB-649868 at 30 mg, po single dose after 24 hrs by HPLC-MSn analysis; assay type: ADME, organism-based; parameters: dosed compound name [14C]SB-649868; conditions: in vivo; summary of the method: as §1
Plasma [4] = experiment: Drug level in human plasma assessed as radioactivity treated with [14C]SB-649868 at 30 mg, po single dose after 48 hrs by HPLC-MSn analysis; assay type: ADME, organism-based; parameters: dosed compound name [14C]SB-649868; conditions: in vivo; summary of the method: as §1
[5] = Terminal phase half life in human at 10 to 60 mg; assay type: ADME, organism-based; parameters: dosed compound name [14C]SB-649868; conditions: in vivo, read-out: Compound recovery (converted)
[6] = Elimination half life in rat; assay type: ADME, organism-based; parameters: dosed compound name [14C]SB-649868; conditions: in vivo, read-out: Compound recovery
[7] = Elimination half life in dog; assay type: ADME, organism-based, Canis lupus familiaris; parameters: dosed compound name [14C]SB-649868; conditions: in vivo, read-out: Compound recovery
Plasma [8] = experiment: Drug recovery in human plasma at 30, po single dose after 48 hrs by HPLC-MSn analysis; assay type: ADME, organism-based; parameters: dosed compound name [14C]SB-649868; summary of the method: as §1
Plasma [9] = experiment: Drug recovery in human plasma at 30, po single dose after 3 hrs by HPLC-MSn analysis; assay type: ADME, organism-based; parameters: dosed compound name [14C]SB-649868; summary of the method: as §1
Homo sapiens [10] = experiment: AUC (0 to infinity) in human plasma treated with [14C]SB-649868 at 30 mg, po single dose; assay type: ADME, organism-based; parameters: dosed compound name [14C]SB-649868; conditions: in vivo
Summary of the method: (§2)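 Eight healthy men given one oral 30 mg [14C] capsule. Plasma sampled 0.25–96 h. Parent measured in 50 µl plasma after acetonitrile precipitation with deuterated internal standard, by HPLC-MS/MS (positive-ion MRM). Calibration 5–5000 ng/ml, 1/x2 weighted. Noncompartmental analysis: t1/2 = ln2/λz, linear-up/log-down trapezoid AUC, CL/F = Dose/AUC0-inf.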

Homo sapiens [11] = experiment: AUC (0 to t) in human plasma treated with [14C]SB-649868 at 30 mg, po single dose; assay type: ADME, organism-based; parameters: dosed compound name [14C]SB-649868; conditions: in vivo; summary of the method: as §2
Homo sapiens [12] = experiment: Cmax in human plasma treated with [14C]SB-649868 at 30 mg, po single dose; assay type: ADME, organism-based; parameters: dosed compound name [14C]SB-649868; conditions: in vivo; summary of the method: as §2
Homo sapiens [13] = experiment: Tmax in human plasma treated with [14C]SB-649868 at 30 mg, po single dose; assay type: ADME, organism-based; parameters: dosed compound name [14C]SB-649868; conditions: in vivo; summary of the method: as §2
Homo sapiens [14] = experiment: Apparent half life in human plasma treated with [14C]SB-649868 at 30 mg, po single dose; assay type: ADME, organism-based; parameters: dosed compound name [14C]SB-649868; conditions: in vivo; summary of the method: as §2
Homo sapiens [15] = experiment: Apparent oral clearance in human plasma treated with [14C]SB-649868 at 30 mg, po single dose; assay type: ADME, organism-based; parameters: dosed compound name [14C]SB-649868; conditions: in vivo; summary of the method: as §2
[16] = Drug level in human feces treated with [14C]SB-649868 at 30 mg, po single dose by HPLC-MSn analysis; conditions: in vivo
[17] = Drug level in human urine treated with [14C]SB-649868 at 30 mg, po single dose after 0 to 72 hrs by HPLC-MSn analysis; conditions: in vivo, 0-72 h

Compound recovery (Plasma [1]) | Compound recovery (Plasma [2]) | Compound recovery (Plasma [3]) | Compound recovery (Plasma [4]) | half-life [5] | half-life [6] | half-life [7] | Compound recovery (Plasma [8]) | Compound recovery (Plasma [9]) | Compound recovery (Homo sapiens [10]) | Compound recovery (Homo sapiens [11]) | Compound recovery (Homo sapiens [12]) | Compound recovery (Homo sapiens [13]) | Compound recovery (Homo sapiens [14]) | Compound recovery (Homo sapiens [15]) | Compound recovery [16] | Compound recovery [17] | SMILES
67.7% | 33.2% | 9.8% | < 1 | 2.2 h | < 1 h | < 1 h | 34% | 97% | 8300 ng·h/mL | 8200 ng·h/mL | 1.2 µg/mL | 4 h | 4.8 h | 3610 mL/h | Below quantification limit | Below quantification limit | Cc1nc(C(=O)N2CCCC[C@H]2CNC(=O)c2cccc3occc23)c(-c2ccc(F)cc2)s1 [SB-649868]
– | – | – | – | – | – | – | – | – | – | – | – | – | – | – | 1.1% | Below quantification limit | Cc1nc(C(=O)N[C@@H](CCCC(=O)O)CNC(=O)c2cccc3occc23)c(-c2ccc(F)cc2)s1
